Data: the M2OR odorant receptor database

Columns and labels:
Conditions in all cases: stereoisomer not certain
OR10R2 (Homo sapiens) = molecular target: T1, OR10R2 (Homo sapiens) (UniProt Q8NGX6)
T1 sequence (whole entry): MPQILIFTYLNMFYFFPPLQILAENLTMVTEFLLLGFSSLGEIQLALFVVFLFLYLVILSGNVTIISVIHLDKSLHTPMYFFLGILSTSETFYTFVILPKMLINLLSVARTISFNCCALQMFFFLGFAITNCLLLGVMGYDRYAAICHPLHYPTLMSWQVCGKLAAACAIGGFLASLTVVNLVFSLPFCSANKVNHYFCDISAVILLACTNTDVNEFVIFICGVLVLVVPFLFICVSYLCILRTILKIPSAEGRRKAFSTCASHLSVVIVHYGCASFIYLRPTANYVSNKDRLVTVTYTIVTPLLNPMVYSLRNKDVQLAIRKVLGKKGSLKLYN
Procedure, shortened: (§1)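 Each receptor–molecule pair is labelled responsive or non-responsive (inactive) according to whether the original authors judged the measured signal statistically different from baseline. The data were taken from the main text and supplementary material of published papers and checked for typos and inconsistencies. Assay methods differed by source, with transient luciferase assays in mammalian cell lines being common.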

OR10S1 (Homo sapiens) = molecular target: T2, OR10S1 (Homo sapiens) (UniProt Q8NGN2)
T2 sequence (whole entry): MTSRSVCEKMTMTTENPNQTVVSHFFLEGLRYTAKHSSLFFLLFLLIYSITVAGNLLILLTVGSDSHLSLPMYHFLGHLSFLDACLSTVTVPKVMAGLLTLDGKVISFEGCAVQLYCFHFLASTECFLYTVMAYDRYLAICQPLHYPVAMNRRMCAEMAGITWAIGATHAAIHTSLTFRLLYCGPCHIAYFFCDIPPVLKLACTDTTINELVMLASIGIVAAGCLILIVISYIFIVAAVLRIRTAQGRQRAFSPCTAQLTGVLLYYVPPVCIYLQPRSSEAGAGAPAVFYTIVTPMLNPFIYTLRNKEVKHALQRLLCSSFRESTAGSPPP
Procedure, shortened: as §1

OR10T2 (Homo sapiens) = molecular target: T3, OR10T2 (Homo sapiens) (UniProt Q8NGX3)
T3 sequence (whole entry): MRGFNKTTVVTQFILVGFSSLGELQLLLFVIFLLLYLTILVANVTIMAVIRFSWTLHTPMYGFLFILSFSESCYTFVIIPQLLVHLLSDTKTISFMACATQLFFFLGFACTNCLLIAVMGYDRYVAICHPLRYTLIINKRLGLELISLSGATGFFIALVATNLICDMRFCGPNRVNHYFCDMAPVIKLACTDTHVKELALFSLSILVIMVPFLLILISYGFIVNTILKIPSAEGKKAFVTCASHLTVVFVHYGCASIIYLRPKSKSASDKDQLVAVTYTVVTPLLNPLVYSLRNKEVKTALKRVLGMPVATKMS
Procedure, shortened: as §1

OR10V1 (Homo sapiens) = molecular target: T4, OR10V1 (Homo sapiens) (UniProt Q8NGI7)
T4 sequence (whole entry): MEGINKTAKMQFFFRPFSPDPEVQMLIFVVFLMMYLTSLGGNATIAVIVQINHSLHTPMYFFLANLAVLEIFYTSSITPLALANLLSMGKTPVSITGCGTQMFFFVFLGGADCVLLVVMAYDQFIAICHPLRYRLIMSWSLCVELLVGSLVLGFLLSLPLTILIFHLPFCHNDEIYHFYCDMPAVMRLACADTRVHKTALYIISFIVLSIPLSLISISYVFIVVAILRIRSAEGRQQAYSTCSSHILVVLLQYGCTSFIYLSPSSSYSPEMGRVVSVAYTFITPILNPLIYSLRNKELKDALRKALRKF
Procedure, shortened: as §1

OR10W1 (Homo sapiens) = molecular target: T5, OR10W1 (Homo sapiens) (UniProt Q8NGF6)
T5 sequence (whole entry): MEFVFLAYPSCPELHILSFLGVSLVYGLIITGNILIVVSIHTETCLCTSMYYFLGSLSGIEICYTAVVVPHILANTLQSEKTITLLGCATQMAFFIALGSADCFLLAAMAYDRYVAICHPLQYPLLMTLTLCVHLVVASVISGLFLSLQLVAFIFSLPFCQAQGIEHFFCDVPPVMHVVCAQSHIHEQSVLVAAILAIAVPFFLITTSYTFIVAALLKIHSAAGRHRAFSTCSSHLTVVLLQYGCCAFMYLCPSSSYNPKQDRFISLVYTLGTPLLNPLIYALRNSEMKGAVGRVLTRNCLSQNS
Procedure, shortened: as §1

OR10X1 (Homo sapiens) = molecular target: T6, OR10X1 (Homo sapiens) (UniProt Q8NGY0)
T6 sequence (whole entry): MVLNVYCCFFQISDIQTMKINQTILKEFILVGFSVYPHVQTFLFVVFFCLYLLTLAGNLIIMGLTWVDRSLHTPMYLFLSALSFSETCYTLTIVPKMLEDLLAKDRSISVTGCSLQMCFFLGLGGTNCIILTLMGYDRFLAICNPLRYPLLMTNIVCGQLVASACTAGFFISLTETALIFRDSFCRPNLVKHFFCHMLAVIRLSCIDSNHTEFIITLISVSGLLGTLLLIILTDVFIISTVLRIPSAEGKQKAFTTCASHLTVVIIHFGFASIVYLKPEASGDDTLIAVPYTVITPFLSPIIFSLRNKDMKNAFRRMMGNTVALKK
Procedure, shortened: as §1

OR10Z1 (Homo sapiens) = molecular target: T7, OR10Z1 (Homo sapiens) (UniProt Q8NGY1)
T7 sequence (whole entry): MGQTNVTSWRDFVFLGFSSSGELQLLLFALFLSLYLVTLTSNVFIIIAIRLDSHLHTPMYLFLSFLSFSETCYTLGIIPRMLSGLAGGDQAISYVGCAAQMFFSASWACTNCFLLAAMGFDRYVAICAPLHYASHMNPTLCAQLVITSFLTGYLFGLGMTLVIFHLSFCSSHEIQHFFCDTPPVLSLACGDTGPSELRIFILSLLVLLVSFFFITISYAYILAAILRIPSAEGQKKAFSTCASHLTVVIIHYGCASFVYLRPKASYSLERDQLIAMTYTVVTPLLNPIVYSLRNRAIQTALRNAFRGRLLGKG
Procedure, shortened: as §1

OR11A1 (Homo sapiens) = molecular target: T8, OR11A1 (Homo sapiens) (UniProt Q9GZK7)
T8 sequence (whole entry): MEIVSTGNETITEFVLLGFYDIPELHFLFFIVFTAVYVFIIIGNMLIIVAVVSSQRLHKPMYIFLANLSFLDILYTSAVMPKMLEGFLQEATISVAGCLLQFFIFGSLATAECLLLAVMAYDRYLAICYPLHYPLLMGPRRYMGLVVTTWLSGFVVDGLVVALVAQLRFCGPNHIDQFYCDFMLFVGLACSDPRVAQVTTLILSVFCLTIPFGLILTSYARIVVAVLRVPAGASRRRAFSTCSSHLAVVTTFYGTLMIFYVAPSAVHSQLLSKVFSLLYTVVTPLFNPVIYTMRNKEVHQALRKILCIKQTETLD
Procedure, shortened: as §1

OR11G2 (Homo sapiens) = molecular target: T9, OR11G2 (Homo sapiens) (UniProt Q8NGC1)
T9 sequence (whole entry): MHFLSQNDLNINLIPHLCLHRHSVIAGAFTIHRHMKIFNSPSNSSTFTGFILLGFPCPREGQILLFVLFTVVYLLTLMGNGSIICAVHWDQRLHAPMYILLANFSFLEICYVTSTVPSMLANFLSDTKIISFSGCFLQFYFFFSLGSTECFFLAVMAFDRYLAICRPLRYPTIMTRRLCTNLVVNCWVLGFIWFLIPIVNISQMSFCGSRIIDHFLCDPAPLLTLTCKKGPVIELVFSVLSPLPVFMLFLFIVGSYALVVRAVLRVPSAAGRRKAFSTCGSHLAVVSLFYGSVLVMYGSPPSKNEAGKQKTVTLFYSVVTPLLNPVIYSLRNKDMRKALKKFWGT
Procedure, shortened: as §1

OR11H1 (Homo sapiens) = molecular target: T10, OR11H1 (Homo sapiens) (UniProt Q8NG94)
T10 sequence (whole entry): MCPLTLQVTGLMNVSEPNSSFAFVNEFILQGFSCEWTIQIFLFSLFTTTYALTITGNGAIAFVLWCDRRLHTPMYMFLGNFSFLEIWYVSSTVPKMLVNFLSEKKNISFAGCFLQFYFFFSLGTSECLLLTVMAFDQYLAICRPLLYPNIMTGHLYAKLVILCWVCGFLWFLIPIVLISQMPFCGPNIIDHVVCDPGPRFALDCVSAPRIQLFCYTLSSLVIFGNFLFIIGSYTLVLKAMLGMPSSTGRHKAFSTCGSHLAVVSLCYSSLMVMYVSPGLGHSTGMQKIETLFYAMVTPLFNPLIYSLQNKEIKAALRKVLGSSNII
Procedure, shortened: as §1

Measured: odorant receptor agonist call;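 further: active if original authors judged signal statistically different from baseline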

CCC(S)C(C)CO (stereo not given)
inactive: OR10R2 (Homo sapiens) | OR10S1 (Homo sapiens) | OR10T2 (Homo sapiens) | OR10V1 (Homo sapiens) | OR10W1 (Homo sapiens) | OR10X1 (Homo sapiens) | OR10Z1 (Homo sapiens) | OR11A1 (Homo sapiens) | OR11G2 (Homo sapiens) | OR11H1 (Homo sapiens)
